Cl transport mod = KCC2 cotransporter modulators, thallium flux, primary screen, cell-based, HEK293 KCC2, FluoZin-2 fluorescence, MLSMR; B-score of Tl+ flux slope (higher = more flux/activation; lower = inhibition) at 10 µM; 190,000 compounds, 2.2% hits; AID 1456, 2008; KCC2 cells, thallium flux FluoZin-2 fluorescence; Solute carrier family 12 member 5 (Homo sapiens), Q9H2X9;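 active means thallium flux slope and its plate-corrected score both differing from the plate sample mean at a set confidence after two filtering rounds, in either direction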;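 further: slope of fluorescence scaled to starting intensity during 10 to 20 s after thallium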
WT yeast gro inh = growth inhibition of WT strain, primary screen, mitochondrial fusion inhibitor project, WT and mutant strains, chemical genetic | mitochondrial fusion phenotypic screen | inhibition, % at 10 µM | 190,000 compounds, 2.1% hits | AID 1362, 2008; in the data active means inhibition above about 58%; tested in S. cerevisiae
14-3-3 Bad inh = inhibitors of 14-3-3 zeta/Bad binding, primary screen, biochemical, TR-FRET, bovine 14-3-3 zeta | 14-3-3 protein zeta/delta (Bos taurus), P63103 | TR-FRET 14-3-3zeta/Dy647-pBad peptide displacement, 1 h | inhibition, % at 21.7 µM | 220,000 compounds, 0.71% hits | AID 781, 2007;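 active means inhibition above about 70%, limit read from the data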;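 further: 0% = full 14-3-3 plus peptide FRET controls and 100% = background without 14-3-3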
RBBP9 inhibitor = human RBBP9 inhibitors, primary screen, biochemical, fluorescence polarization, FP-Rh probe, HTS; recombinant RBBP9; inhibition, % at 7.94 µM; 220,000 compounds, 0.2% hits; Serine hydrolase RBBP9 (Homo sapiens), O75884; AID 1515, 2009;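 active means inhibition above the campaign mean of all tested compounds plus 3 SD, cut at about 14% in these data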;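 further: plate controls were DMSO wells with RBBP9 for no effect and wells lacking RBBP9 protein for full effect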
Target sequence (O75884 whole entry, looked up): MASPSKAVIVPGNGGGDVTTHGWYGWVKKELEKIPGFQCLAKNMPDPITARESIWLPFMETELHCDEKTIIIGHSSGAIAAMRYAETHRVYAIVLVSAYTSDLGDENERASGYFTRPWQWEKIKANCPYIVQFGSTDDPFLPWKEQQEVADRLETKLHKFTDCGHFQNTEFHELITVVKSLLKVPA
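System: RBBP9 protein / Buffer or medium: Tris/NaCl buffer pH 8.0 with 0.1% Pluronic / Probe or stimulus: Serine-hydrolase probe FP-Rh, 375 nM pre-mixing / Dosing: 7.94 µM single dose, 0.794% DMSO / Times: enzyme-compound preincubation 30 min, then probe labeling 45 min, 25 °C / Technique: fluorescence polarization (mP), excitation 525 nm, emission 598 nm / Replication: singlicate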
NCF1 inh = p47phox/p22phox peptide binding inhibitors, primary screen, biochemical, uHTS, NADPH oxidase regulatory subunit | 220,000 compounds, 0.53% hits | Neutrophil cytosol factor 1 (Homo sapiens), P14598 | inhibition, % at 24.7 µM | fluorescence polarization, 2 h;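 active means inhibition above about 30%, limit read from the data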;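 further: 0% = p47phox with labelled peptide and 100% = labelled peptide alone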
ROMK mod = ROMK potassium channel modulators, primary screen, cell-based, thallium flux, MLSMR library. ATP-sensitive inward rectifier potassium channel 1 (Homo sapiens), P48048. Tet-inducible ROMK, thallium flux fluorescence; actives lie on both sides. B-score at 10 µM. 130,000 compounds, 2% hits. AID 1918, 2009;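 active means signal ratio slope over the read window, or its plate-corrected B-score, at least 3 SD from the plate mean, either direction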;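 further: B-score of the F/F0 ratio slope over 7 to 12 s after thallium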
Target sequence (P48048 whole entry, looked up): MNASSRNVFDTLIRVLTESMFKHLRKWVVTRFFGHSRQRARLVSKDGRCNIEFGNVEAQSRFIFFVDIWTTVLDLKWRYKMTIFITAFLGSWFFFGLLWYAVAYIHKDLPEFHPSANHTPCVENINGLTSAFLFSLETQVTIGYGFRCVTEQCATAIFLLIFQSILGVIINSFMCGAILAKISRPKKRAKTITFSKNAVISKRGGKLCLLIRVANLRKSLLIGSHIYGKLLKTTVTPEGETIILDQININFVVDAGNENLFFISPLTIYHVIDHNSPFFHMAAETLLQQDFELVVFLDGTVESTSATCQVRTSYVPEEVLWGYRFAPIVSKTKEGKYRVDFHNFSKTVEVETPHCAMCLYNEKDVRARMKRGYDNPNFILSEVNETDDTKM
RBBP9 inh conf = human RBBP9 inhibitors, retest, confirmation, biochemical, fluorescence polarization, FP-Rh probe, triplicate; 410 compounds, 36% hits; inhibition, % at 7.94 µM; shares compounds with RBBP9 inhibitor; recombinant RBBP9;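 active means inhibition above the hit cutoff derived for the primary screen, cut at about 15% in these data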;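 further: 0% = RBBP9 with DMSO and 100% = wells lacking RBBP9 protein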
The depositor's hits bear a star; . = no result given. An excerpt weighted towards active compounds, which were near 5.8% of everything screened.

SMILES	Cl transport mod	WT yeast gro inh	14-3-3 Bad inh	RBBP9 inhibitor	NCF1 inh	ROMK mod	RBBP9 inh conf
Cc1c(O)ccc(C(=O)CN2CCN(Cc3ccc4c(c3)OCO4)CC2)c1O	2.1	-18	1	68*	-7	0.21	8
CNc1ncc(Cc2ccccc2)s1	0.46	11	2	0	1	-0.0045	.
C[N+]1(CC(O)COCC2COc3ccccc3O2)CCOCC1 (stereo not drawn)	1.9	-9	5	-7	-10	-0.25	.
Cc1ccc(C)n1-c1ccc(N2CCOCC2)c([N+](=O)[O-])c1	0.37	.	2	16*	-8	0.64	9
CCCC(=O)n1nc(-c2ccc(C)cc2)nc1NCc1ccco1	-1.1	17	-9	17*	2	-0.61	9
CC(=O)c1cccc(CN2CCCC(CCC(=O)NCc3ccccc3F)C2)c1 (stereo not drawn)	0.31	7	12	-2	-6	0.28	.
Cc1ccn2c(Nc3ccc4c(c3)OCO4)c(-c3ccc(O)cc3)nc2c1	-1.5	.	2	17*	-1	-2.3	28*
Cc1ccc(Nc2nc(-c3ccc(O)c(O)c3)cs2)nc1	0.61	12	-3	22*	-6	.	46*
Cc1ccc(NC(=S)c2nc3ccccc3s2)cc1	3.4	8	0	-8	5	.	.
COc1cccc(Nc2nc(-c3sc(NC(=O)CC(C)C)nc3C)cs2)c1	-0.42	1	19	-9	-26	.	.
COc1ccc(C2CC(c3ccccc3)=NN2C(=O)COC(=O)C2CC2)cc1 (stereo not drawn)	0.57	13	-11	-10	-20	-0.017	.
CC(Cn1cnc2ccccc21)C(=O)O (stereo not drawn)	0.099	-16	-7	15*	-5	0.79	7
CCOC(=O)c1ccc(NNC(=O)CC)c([N+](=O)[O-])c1	1.3	-19	-10	-5	-8	-0.072	.
COc1ccc2c(c1)CC(C1(O)C(=O)Nc3ccccc31)C2=O (stereo not drawn)	.	-8	-3	19*	-6	.	2
COc1ccc(NC(=S)NCc2ccco2)c(OC)c1	.	-2	-8	17*	-7	0.027	9
Cc1[nH]c2ccccc2c1C(=O)COC(=O)c1ccc[n+]([O-])c1	0.25	.	6	16*	0	.	0
O=C(Nc1cc(S(=O)(=O)Nc2ccccc2Cl)ccc1O)c1sc2cc(Cl)ccc2c1Cl	1.6	-2	1	-1	-2	0.54	.
Cc1sc(NC(=O)c2ccco2)c(C(Nc2ccccn2)c2ccccc2)c1C (stereo not drawn)	1.5	54	-9	21*	-26	.	-2
COC(=O)c1c(NC(=O)CSc2nnc(C)c(=O)[nH]2)sc(C)c1C	-1.4	8	-11	-1	-6	-0.18	.
Cc1cnc([N+](=O)[O-])n1CCOC(=O)NC(=O)c1ccccc1Cl	1.1	2	3	14*	.	0.32	8
CC1=NNC(=O)C1C(c1ccc(Cl)cc1)C(C#N)C#N (stereo not drawn)	0.19	.	-5	22*	-8	0.21	-1
CCCCNC(=O)c1c(C)cc(=O)oc1C	1.2	-19	0	16*	-7	.	-2
NC1=NC(=O)CC(C(=O)NCc2ccccc2)S1 (stereo not drawn)	0.55	8	-9	14*	-5	.	9
CCOc1cccc(CN2CCN(Cc3ccc(C)o3)C(CCO)C2)c1O (stereo not drawn)	0.9	1	-2	15*	-5	-0.039	1
O=C(CN1CCN(C(c2ccccc2)c2ccccc2)CC1)NCc1ccccc1	1	18	-6	14*	-3	-1.3	6
SMILES	Cl transport mod	WT yeast gro inh	14-3-3 Bad inh	RBBP9 inhibitor	NCF1 inh	ROMK mod	RBBP9 inh conf
COc1ccc(CCNC(=O)CSc2nn(-c3ccccc3)c(=S)s2)cc1	1.5	.	-2	-10	-9	.	.
CN(NC(=O)c1ccccc1F)c1ncccc1[N+](=O)[O-]	0.016	.	1	-2	-14	-0.19	.
Cc1nn(-c2ccccc2)c(Cl)c1/C=N/NC(=O)CNC(=O)c1ccccc1Cl	-2.3	-16	-1	39*	-3	.	3
O=C(CSc1nnc2ccc(-c3ccc(F)cc3)nn12)N1CCCC1	-0.73	-2	-8	-1	-3	0.0025	.
O=C(c1cccc(N2C(=O)c3ccccc3C2=O)c1)N1CCCCCC1	-0.58	-10	-5	2	-5	-0.28	.
O=C(Nc1cccc(Cl)c1)Nc1cc(S(=O)(=O)N2CCCCC2)ccc1Cl	0.24	49	10	-35	-48	.	.
O=C(CN1CCNCC1)Nc1ccc(Oc2ccccc2)cc1	-0.24	7	11	15*	-3	.	24*
CCOC(=O)CNc1nc(Cl)c(C#N)s1	0.62	-2	-4	-1	-6	-0.077	.
O=C1c2sc3nc4c(c(=O)n3c2C(=O)N1c1ccccc1)CCC4	-0.46	-12	8	-10	-4	1.4	.
C/C(Cc1ccccc1)=N\NC(=O)CNC(=O)c1cccc(Cl)c1	-0.41	.	-3	21*	1	.	-3
COc1cc(CN2CCc3ccccc3C2)ccc1O	0.029	.	16	-6	-7	.	.
COc1ccc2[nH]c3c(NCCC4=CCCCC4)ncnc3c2c1	0.21	84*	-3	15*	-49	-0.9	30*
O=C(c1ccco1)c1coc2c1cc(O)c1ccccc12	0.46	-3	6	3	9	0.2	.
O=c1[nH]cc(C(F)(F)F)cc1NS(=O)(=O)c1ccccc1[N+](=O)[O-]	-0.0045	14	-1	-4	2	0.084	.
CCOC(=O)C1CCCN(C(=O)c2cccc([N+](=O)[O-])c2C)C1 (stereo not drawn)	-0.51	4	7	-1	-4	.	.
CN(CC(=O)NCCc1ccccc1)S(=O)(=O)c1ccc(Br)cc1	-0.8	-14	-14	15*	-11	-0.69	-1
O=S(=O)(c1ccccc1)c1nc(-c2ccco2)oc1N1CCOCC1	1.3	4	-5	-1	17	.	.
C=CCOc1ccc(Br)cc1CNCCCN1CCOCC1	0.42	-10	12	-2	5	-0.66	.
N#C/C(=C\c1cc(O)c(O)c(O)c1)C(N)=O	-0.037	.	9	18*	-10	.	20*
CC(C)=NOC(=O)c1c(C)noc1-c1snnc1C	-1	.	3	18*	-6	0.061	4
CC(=O)N(c1ccc2oc(=O)sc2c1)S(=O)(=O)c1ccccc1	.	20	-7	17*	-3	-0.31	5
CC(C)S(=O)(=O)N1CCCC(C(=O)c2cccc(Cl)c2)C1 (stereo not drawn)	-0.18	15	3	-9	6	-0.72	.

High-throughput results as filed in PubChem.
